In ChEMBL document CHEMBL1155097, “T-type Ca2+ channel blockers suppress the growth of human cancer cells” (Bioorg Med Chem Lett, 2008):

Experiments:
[1] = test system: DU-145; assay: Growth inhibition of human DU145 cells after 72 hrs by SRB assay; assay type: functional; details: DU-145, 72 h
Summary of the method: (§1)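 Cells seeded in 96-well plates, in exponential growth at time of sample addition; various concentrations added in triplicate, 37 °C, 5% CO2, 72 h. Fixed with formalin 30 min at room temperature, tap-water washed, stained with 0.4% SRB 30 min, washed with 1% acetic acid, dye solubilized in 10 mM unbuffered Tris base; OD at 520 nm. GI50 from dose–response curve, three independent experiments.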

[2] = test system: SK-MEL-2; assay: Growth inhibition of human SK-MEL-2 cells after 72 hrs by SRB assay; assay type: functional; details: SK-MEL-2, 72 h; summary of the method: as §1
[3] = test system: HT-29; assay: Growth inhibition of human HT29 cells after 72 hrs by SRB assay; assay type: functional; details: HT-29, 72 h; summary of the method: as §1
[4] = test system: SK-OV-3; assay: Growth inhibition of human SKOV3 cells after 72 hrs by SRB assay; assay type: functional; details: SK-OV-3, 72 h; summary of the method: as §1
[5] = test system: A549; assay: Growth inhibition of human A549 cells after 72 hrs by SRB assay; assay type: functional; details: A549, 72 h; summary of the method: as §1
[6] = biological target: Voltage-dependent T-type calcium channel subunit alpha-1G (Homo sapiens, UniProt O43497); assay: Inhibition of T-type calcium channel Cav3.1 alpha1G expressed in HEK293 cells by whole cell patch-clamp method; assay type: cell-based
Summary of the method: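 HEK293 stably coexpressing Cav3.1 (alpha1G) and Kir2.1; whole-cell recording, 3–4 MΩ electrodes. Internal (mM): 130 KCl, 11 EGTA, 5 Mg-ATP, 10 HEPES, pH 7.4. External (mM): 140 NaCl, 2 CaCl2, 10 HEPES, 10 glucose, pH 7.4. Currents evoked every 15 s by 50 ms step from −100 to −30 mV. IC50 for peak-current inhibition fitted from dose–response curves, three independent experiments.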

[7] = test system: Mus musculus; assay: Acute toxicity in ICR CD1 mouse assessed as mortality at 1000 mg/kg, po after 5 days; assay type: organism-based; design: dose 1000 mg/kg, route oral; details: in vivo, 120 h
Summary of the method: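 Single oral dose given as a corn oil mixture to two CD-1 (ICR) mice, with mortality monitored over 5 days.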

Sequence of Voltage-dependent T-type calcium channel subunit alpha-1G (O43497 whole entry): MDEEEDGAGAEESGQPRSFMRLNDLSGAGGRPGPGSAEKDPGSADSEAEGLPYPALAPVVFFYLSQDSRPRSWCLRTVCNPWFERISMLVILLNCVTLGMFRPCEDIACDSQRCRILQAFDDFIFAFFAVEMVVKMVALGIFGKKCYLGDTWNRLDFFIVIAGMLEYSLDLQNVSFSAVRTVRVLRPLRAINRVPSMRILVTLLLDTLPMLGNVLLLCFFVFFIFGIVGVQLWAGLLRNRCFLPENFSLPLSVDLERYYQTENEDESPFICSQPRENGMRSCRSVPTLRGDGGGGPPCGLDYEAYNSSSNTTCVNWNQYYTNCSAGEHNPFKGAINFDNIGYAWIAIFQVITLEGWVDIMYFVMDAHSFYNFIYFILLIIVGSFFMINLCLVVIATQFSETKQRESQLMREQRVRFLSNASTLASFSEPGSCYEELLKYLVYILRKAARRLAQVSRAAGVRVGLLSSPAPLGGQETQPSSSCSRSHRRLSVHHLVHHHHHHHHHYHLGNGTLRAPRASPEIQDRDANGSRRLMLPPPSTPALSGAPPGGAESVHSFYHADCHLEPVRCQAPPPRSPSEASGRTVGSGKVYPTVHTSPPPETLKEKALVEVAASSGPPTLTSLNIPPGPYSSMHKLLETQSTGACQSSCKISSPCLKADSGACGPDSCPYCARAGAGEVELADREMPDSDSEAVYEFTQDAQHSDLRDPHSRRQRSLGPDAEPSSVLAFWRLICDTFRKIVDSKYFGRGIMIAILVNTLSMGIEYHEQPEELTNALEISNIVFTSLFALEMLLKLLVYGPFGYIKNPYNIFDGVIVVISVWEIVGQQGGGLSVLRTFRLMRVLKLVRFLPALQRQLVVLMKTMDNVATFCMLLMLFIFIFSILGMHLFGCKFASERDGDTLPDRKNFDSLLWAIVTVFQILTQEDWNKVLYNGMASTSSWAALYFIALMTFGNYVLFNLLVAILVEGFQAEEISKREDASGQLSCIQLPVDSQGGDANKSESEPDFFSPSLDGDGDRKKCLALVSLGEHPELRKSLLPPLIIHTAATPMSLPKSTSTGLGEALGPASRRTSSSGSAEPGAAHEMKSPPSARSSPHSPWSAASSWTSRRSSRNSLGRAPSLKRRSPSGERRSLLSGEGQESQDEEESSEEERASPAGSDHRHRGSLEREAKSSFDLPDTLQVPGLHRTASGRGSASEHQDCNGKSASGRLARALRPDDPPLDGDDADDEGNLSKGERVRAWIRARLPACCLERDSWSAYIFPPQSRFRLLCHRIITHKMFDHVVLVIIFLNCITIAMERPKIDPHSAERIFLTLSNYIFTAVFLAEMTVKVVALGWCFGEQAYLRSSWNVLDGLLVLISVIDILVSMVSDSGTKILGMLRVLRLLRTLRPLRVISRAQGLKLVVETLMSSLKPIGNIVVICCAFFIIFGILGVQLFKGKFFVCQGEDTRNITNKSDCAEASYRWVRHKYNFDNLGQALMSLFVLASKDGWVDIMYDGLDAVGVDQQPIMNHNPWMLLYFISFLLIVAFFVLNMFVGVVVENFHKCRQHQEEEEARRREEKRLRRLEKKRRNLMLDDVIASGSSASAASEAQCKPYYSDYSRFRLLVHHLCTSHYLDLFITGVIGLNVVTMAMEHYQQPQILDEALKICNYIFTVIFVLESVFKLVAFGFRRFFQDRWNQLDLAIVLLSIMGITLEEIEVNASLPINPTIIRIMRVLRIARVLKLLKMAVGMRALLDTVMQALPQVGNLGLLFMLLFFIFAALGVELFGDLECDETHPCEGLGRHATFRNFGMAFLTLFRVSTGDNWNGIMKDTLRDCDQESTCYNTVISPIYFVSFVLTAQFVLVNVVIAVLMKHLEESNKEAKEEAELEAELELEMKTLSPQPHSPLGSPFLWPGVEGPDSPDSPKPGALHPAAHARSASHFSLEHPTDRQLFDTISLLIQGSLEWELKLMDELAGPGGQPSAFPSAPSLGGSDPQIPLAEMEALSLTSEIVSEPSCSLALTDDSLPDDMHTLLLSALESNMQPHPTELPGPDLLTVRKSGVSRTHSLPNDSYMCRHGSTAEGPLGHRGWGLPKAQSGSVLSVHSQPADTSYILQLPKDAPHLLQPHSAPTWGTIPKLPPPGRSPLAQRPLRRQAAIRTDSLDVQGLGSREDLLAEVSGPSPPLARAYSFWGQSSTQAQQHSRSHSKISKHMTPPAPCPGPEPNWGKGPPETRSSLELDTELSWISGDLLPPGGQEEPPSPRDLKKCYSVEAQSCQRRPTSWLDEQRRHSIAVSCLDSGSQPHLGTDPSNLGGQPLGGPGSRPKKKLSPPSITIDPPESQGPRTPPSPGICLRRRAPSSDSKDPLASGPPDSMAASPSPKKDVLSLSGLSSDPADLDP

SMILES	GI50 [1]	GI50 [2]	GI50 [3]	GI50 [4]	GI50 [5]	IC50 [6]	Activity [7]
COC(=O)CC1c2ccccc2N=C(NCCCCCNC(=O)OC(C)(C)C)N1c1ccc(-c2ccccc2)cc1 (stereo unspecified)	3830 nM	4310 nM	2080 nM	4610 nM	3830 nM		
COC(=O)CC1c2ccccc2N=C(Nc2ccc(-c3ccccc3)cc2)N1CCCCCN (stereo unspecified)	4090 nM	1800 nM	1080 nM	3990 nM	2900 nM		
CC(C)(C)OC(=O)NCCCCCNC1=Nc2ccccc2C(CC(=O)NCc2ccccc2)N1c1ccccc1 (stereo unspecified)	4260 nM	2020 nM	3180 nM	7180 nM	7740 nM	570 nM	
Cc1ccc(S(=O)(=O)Nc2ccc(CNC(=O)CC3c4ccccc4N=C(N(C)C)N3c3ccccc3)cc2)cc1 (stereo unspecified)	6520 nM	8530 nM	3150 nM	15600 nM	14300 nM	630 nM	
CCN1C(N2CCCCC2)=Nc2ccccc2C1CC(=O)NCc1ccc(NS(=O)(=O)c2ccc(F)cc2)cc1 (stereo unspecified)	17200 nM	17000 nM	13900 nM	26100 nM	24500 nM	1040 nM	
CC(C)(C)OC(=O)NCCCCCNC1=Nc2ccccc2C(CC(=O)NCc2ccccc2)N1c1ccc(-c2ccccc2)cc1 (stereo unspecified)	1640 nM	1480 nM	1670 nM	1610 nM	1830 nM		
CN(CCCCCN1CCCC1)C1=Nc2ccccc2C(CC(=O)NCc2ccccc2)N1c1ccc(-c2ccccc2)cc1 (stereo unspecified)	2490 nM	690 nM	610 nM	2760 nM	870 nM		
CN(C)C1=Nc2ccccc2C(CC(=O)NCc2ccc([N+](=O)[O-])cc2)N1c1ccccc1 (stereo unspecified)	> 100000 nM	31600 nM	22300 nM	> 100000 nM	> 100000 nM	350 nM	
CN(C)CCCCCN(C)C1=Nc2ccccc2C(CC(=O)NCc2ccccc2)N1c1ccc(-c2ccccc2)cc1 (stereo unspecified)	190 nM	480 nM	40 nM	660 nM	170 nM		Non-toxic
CN(C)C1=Nc2ccccc2C(CC(=O)NCc2ccc(N)cc2)N1c1ccccc1 (stereo unspecified)	> 100000 nM	44000 nM	28300 nM	> 100000 nM	> 100000 nM	380 nM	
O=C(CC1c2ccccc2N=C(N2CCCCC2)N1c1ccccc1)NCc1ccc(NS(=O)(=O)c2ccc(F)cc2)cc1 (stereo unspecified)	1710 nM	1730 nM	1710 nM	1950 nM	1930 nM		
COc1cccc2c1C(=O)c1c(O)c3c(c(O)c1C2=O)C[C@@](O)(C(=O)CO)C[C@@H]3O[C@H]1C[C@H](N)[C@H](O)[C@H](C)O1 (stereo in doubt) [DOXORUBICIN]	60 nM	110 nM	210 nM	120 nM	160 nM		
CC(C)(C)OC(=O)NCCCCCN1C(Nc2ccc(-c3ccccc3)cc2)=Nc2ccccc2C1CC(=O)NCc1ccccc1 (stereo unspecified)	1790 nM	1590 nM	1700 nM	2010 nM	1870 nM		
COC(=O)CC1c2ccccc2N=C(N(C)CCCCCN(C)C)N1c1ccc(-c2ccccc2)cc1 (stereo unspecified)	1780 nM	1910 nM	520 nM	1950 nM	1770 nM		
